In all, about 2,100 compounds went through this assay and about 30 (1%) were called active.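 Rule for the calls: active = inhibition above about 20% chosen separately for each screening run (limit read from the data); inactive = the rest.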 Not all results are given here.
These compounds were tested against Disintegrin and metalloproteinase domain-containing protein 10 (Homo sapiens) (UniProt O14672) (assay: human ADAM10 inhibitors, confirmation, biochemical, QFRET, triplicate (AID 743208;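 note: 0% = DMSO wells and 100% = marimastat wells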)). Details: ADAM10 QFRET peptide cleavage, EDANS fluorescence; at 6.95 µM; stronger effect = higher value.
Sequence of Disintegrin and metalloproteinase domain-containing protein 10 (Homo sapiens) (O14672 214-748 limits assumed): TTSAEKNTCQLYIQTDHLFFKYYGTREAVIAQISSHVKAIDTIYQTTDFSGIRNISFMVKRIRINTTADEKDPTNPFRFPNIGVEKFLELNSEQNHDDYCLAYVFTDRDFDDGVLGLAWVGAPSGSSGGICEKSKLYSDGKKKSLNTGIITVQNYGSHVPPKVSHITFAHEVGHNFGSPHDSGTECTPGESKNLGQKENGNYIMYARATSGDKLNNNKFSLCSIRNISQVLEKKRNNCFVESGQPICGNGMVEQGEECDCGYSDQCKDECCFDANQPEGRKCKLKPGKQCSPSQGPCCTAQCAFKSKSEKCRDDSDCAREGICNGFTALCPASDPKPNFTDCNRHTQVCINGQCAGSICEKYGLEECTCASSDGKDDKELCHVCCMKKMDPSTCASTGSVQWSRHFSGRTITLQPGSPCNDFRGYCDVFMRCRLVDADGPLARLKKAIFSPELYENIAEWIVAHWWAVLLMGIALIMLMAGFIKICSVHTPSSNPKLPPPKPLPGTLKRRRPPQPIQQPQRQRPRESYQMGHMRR
Outline: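 system = ADAM10 enzyme, FRET peptide substrate | compound = 6.95 µM single dose | incubation = 30 min preincubation and 3 h reaction at 25 °C | signal = FRET fluorescence, ex 359 nm, em 460 nm | evaluation = percent inhibition of peptide cleavage scaled between DMSO and marimastat controls | repeats = triplicate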

inhibition, inactive:
COc1cc(Cl)c(S(=O)(=O)N2CCN(Cc3ccc4c(c3)OCO4)CC2)cc1Cl 3.51%, O=C(/C=C/c1ccc(F)cc1)NC(=S)NNC(=O)c1cccnc1 0.49%, O=C(CC(O)(C(F)(F)F)C(F)(F)F)Nc1ccc(Cl)c(Cl)c1 2.03%, CCOc1ccc(N2C(=O)CC(N(CCc3ccc(OC)c(OC)c3)C(=S)Nc3ccccc3)C2=O)cc1 (stereo unspecified) 0.13%, CC(C)(C)OC(=O)CNC(=O)c1[nH]cnc1C(=O)N[C@@H](Cc1ccccc1)C(=O)OCc1ccccc1 6.97%, COc1cccc(C2CC(c3ccccc3)=NN2S(=O)(=O)c2ccccc2)c1OC (stereo unspecified) 4.77%, Cc1cc(C)cc(NC(=S)NCCc2c[nH]c3ccccc23)c1 2.41%, COc1ccc(NS(=O)(=O)c2ccc(C)c(C(=O)NNC(=O)c3csc(N4CCOCC4)n3)c2)cc1 2.95%, CCC1(C)Cc2c(sc3nnn(CC(=O)Nc4ccc(Cl)cc4)c(=O)c23)CO1 (stereo unspecified) 6.24%, O=C(CSC1=NCCS1)Nc1nc(-c2ccccc2)cs1 0.24%, COc1ccc(C(N)c2csc(NC(=O)Nc3cccc(C(F)(F)F)c3)n2)cc1 (stereo unspecified) 3.14%, O=C1NC(Nc2nc3ccccc3s2)(C(F)(F)F)C(=O)N1C1CCCCC1 (stereo unspecified) 3.12%, Cc1cc(C)cc(NC(=O)CSCc2cnn(-c3ccccc3)c2-n2cccc2)c1 7.84%, Cc1ccc(OCc2nnc(SC/C=C/c3ccccc3)n2Cc2ccco2)cc1 5.61%, CC(C)(C)N1C(=O)[C@H]2[C@@H](c3ccc(Br)cc3)N3C(=O)N(c4cccc(Cl)c4)C(=O)[C@@]3(C)[C@H]2C1=O 2.62%, O=C(Nc1cccc(S(=O)(=O)Nc2ccc(Cl)cc2)c1)c1ccc2c(c1)OCCO2 8.03%, O=C(NCc1ccccc1)c1onc(CSc2nc3ccccc3[nH]2)c1C(=O)NCc1ccccc1 5.46%, CC(C)Oc1ccc(CC(=O)NNC(=S)Nc2ccc(Br)cc2)cc1 3.54%, COC(=O)C1NN=C(C(=O)c2ccc(Br)cc2)C1c1cccc(Br)c1 (stereo unspecified) 3.07%, COc1ccc(C(=O)NNC(=S)NC(=O)c2ccccc2)cc1 0.52%, COc1ccc([C@H]2CC(=O)C=C(c3ccc(OC(F)(F)F)cc3)C2)cc1OC 1.68%, COc1cc(/C=C2/SC(=S)N(Cc3ccccc3)C2=O)cc(OC)c1O 7.56%, O=C(Oc1cccc(N2C(=O)C3C4c5ccccc5C(c5ccccc54)C3C2=O)c1)c1ccco1 (stereo unspecified) 3.26%, CC1(C)C=Cc2c(ccc3c2OC[C@@H](c2ccc(O)cc2O)C3)O1 9.96%, CCOc1cc(/C=N/NC(=O)c2cc(-c3ccccc3)nc3ccccc23)ccc1O 9.93%, C=C(C)COc1ccc(-c2n[nH]c(C)c2-c2ccccc2)c(O)c1 5.81%, Cc1cccc(CCNS(=O)(=O)c2ccc(S(=O)(=O)NC3CCCC3)cc2)c1 0.65%, Cc1ccccc1-n1c(SCC(=O)Nc2cccc3ccccc23)nc(O)cc1=O -0.12%, COc1ccccc1CC1(C)C(=O)Nc2ccc(OC(F)(F)F)cc21 (stereo unspecified) 0.74%, O=C(OCc1ccc(-c2ccccc2)cc1)c1cccc(O)c1 12.8%, O=S(=O)(c1cccc(S(=O)(=O)N2CCC(n3nnc4ccccc43)CC2)c1)N1CCCCC1 0.35%, COc1cccc(NC(=O)CN2CCN(c3nc(-c4cccc(OC)c4)cs3)CC2)c1 8.73%, C=CCC[C@@H](Cc1ccc(F)cc1)C(=O)O[C@H](CNC(=O)[C@H](CC=C)CC(=O)N(CCO)Cc1ccccc1)c1ccccc1 11.4%, COc1cccc(NC(=O)C2C(c3ccccc3)C2(Cl)Cl)c1 (stereo unspecified) 5.98%, CCOc1cc(NC(=O)c2ccccc2C(=O)O)c(OCC)cc1NC(=O)c1ccccc1F 3.74%, O=C(Cc1ccc(Cl)c(Cl)c1)Nc1ccc(SC(F)F)cc1 7.73%, COc1cccc(CC2(CO)CCCN(Cc3ccc(OC(F)F)cc3)C2)c1 (stereo unspecified) -1.93%, Cc1cc(O)ccc1-c1cc(C(=O)NCc2cc(C(F)(F)F)cc(C(F)(F)F)c2)[nH]n1 1.37%, Cn1nc(C(F)(F)F)c(C(=O)Nc2cccc(C(F)(F)F)c2)c1SCc1ccc(Cl)cc1 7.28%, CCC(C)(C)c1ccc(Oc2ccc(NC(=O)COC(=O)C3=COCCO3)cc2)cc1 9.01%, Cc1[nH]c2ccccc2c1C(=O)COC(=O)c1c(-c2ccccc2)noc1C 3.43%, Cn1c(CNc2nc(-c3ccccc3)cs2)nnc1SCC(=O)c1ccccc1 0.21%, COc1cc(/C=N/n2c(C)n[nH]c2=S)ccc1OCc1ccccc1 -0.86%, COc1ccc(C(CCN(Cc2ccc(OC)c(OC)c2)C(=O)CCl)c2ccccc2)cc1 (stereo unspecified) 2.71%, O=S(=O)(c1ccccc1)N(Cc1cccc(F)c1)c1ccccc1 3.92%, Cc1ccc(N(NC(=O)C(C)(C)O)C(=O)c2ccccc2)cc1C 0.68%, Cc1ccc(C)c(NC(=S)NNC(=O)c2csc(C)c2)c1 3.38%, Cc1ccc(/C=N/NC(=O)CSc2nc3ccccc3o2)cc1 0.27%, COc1ccc(OCCCn2cccc2/C=C2/C(=N)N3OC(C)=CC3=NC2=O)cc1 1.45%, COc1ccc(C(=O)NN2C(=O)C3C(c4ccccc4)C=CC(c4ccccc4)C3C2=O)cc1 (stereo unspecified) 6.22%, COc1ccc(S(=O)(=O)N2CCN(C(C)C(=O)Nc3ccc(C(C)C)cc3)CC2)cc1 (stereo unspecified) 4.39%, COc1ccc(C2CC(c3ccccc3)=NN2C(=O)COC(=O)COc2ccccc2)cc1 (stereo unspecified) 8.14%, O=C(CSCc1ccc(Br)cc1)Nc1ccc(S(=O)(=O)N2CCCCCC2)cc1 7.76%, Cc1cnc(C(=O)OCc2c(C)cc(C(C)(C)C)cc2C)cn1 0.57%, Cc1cc(Nc2ccccc2)n(C(=O)c2ccc(N)cc2)n1 2.25%, CCCCCc1c(-c2ccc(OC)c(OC)c2)ncn1CCc1ccccc1OC 5.03%, O=C(CC1SC(=Nc2ccccc2)N(Cc2ccccn2)C1=O)Nc1cccc(Cl)c1 (stereo unspecified) 7.51%, CC(C)(C)c1ccc(S(=O)(=O)NCC2CCN(C(=O)C(=O)c3cc4ccccc4o3)CC2)cc1 6.76%, CCCC(=O)n1nc(NCc2ccc(OC)cc2)nc1NCc1ccc(OC)cc1 9.12%, O=C1[C@H]2[C@@H](c3ccc(F)cc3)N3C(=O)N(c4ccc(C(F)(F)F)cc4)C(=O)[C@@]3(Cc3ccccc3)[C@H]2C(=O)N1C1CCCCC1 8.51%, CN(C)S(=O)(=O)c1cccc(NC(=O)COC(=O)C2(c3ccccc3F)CCCC2)c1 2.23%, O=C(NC(Cc1c[nH]c2ccccc12)C(=O)N/N=C/c1ccc(Br)cc1)c1cccs1 (stereo unspecified) 9.54%, S=c1[nH]cc(-c2ccc(Cl)cc2)n1-c1ccccc1 1.28%, COC(=O)[C@@]12C[C@@H](CC(=O)NCCCCc3ccccc3)C(=O)N(CCc3ccc(OC)c(OC)c3)C1=CCC(C)(C)C2 5.78%, O=C(COC(=O)CCCSc1nc2ccccc2[nH]1)Nc1ccc(Oc2ccccc2)cc1 10.7%, COc1ccc([C@@H]2[C@@H]3C(=O)N(C(C)(C)C)C(=O)[C@@H]3[C@]3(Cc4ccccc4)C(=O)N(c4cccc(Br)c4)C(=O)N23)cc1 5.88%, CC1(Cc2cccc(C#N)c2)C(=O)Nc2ccc(-c3cccc(C(F)(F)F)c3)cc21 (stereo unspecified) 10.6%, Cc1ccc(NC(=O)c2nc[nH]c2C(=O)N[C@@H](CCCCNC(=O)OC(C)(C)C)C(=O)OC(C)(C)C)cc1 11.2%, O=Cc1cn(CCOc2ccc(F)cc2)c2ccccc12 2.15%, CCOc1ccc(Nc2oc(Cc3ccccc3)nc2C#N)cc1 1.49%, N/C(Cc1ccc([N+](=O)[O-])cc1)=N\OC(=O)COc1ccc2ccccc2c1 3.81%, CC(C)(C)OC(=O)N1CCC(NC(=O)c2[nH]cnc2C(=O)N[C@@H](Cc2ccccc2)C(=O)OCc2ccccc2)CC1 9.68%, Cc1cc(C)cc(NS(=O)(=O)c2ccc(Oc3ncc(C(F)(F)F)cc3Cl)cc2)c1 10.8%, Cc1ccc(S(=O)(=O)N2CCN(C(=O)COC(=O)c3c(C)cc(C)cc3C)CC2)c(C)c1 5.29%, Cc1ccc(S(=O)(=O)N(CC(=O)Nc2cccnc2)c2ccc(Br)cc2)cc1 2.78%, COc1ccc(Cl)cc1NC(=O)CN(C)C(=O)CCCc1c[nH]c2ccccc12 3.45%, O=C(NCCc1ccc(Cl)cc1Cl)c1cc([N+](=O)[O-])c[nH]c1=O 0%, C=CC[C@H](CC(=O)N(CCO)Cc1ccccc1)C(=O)N[C@@H](COC(=O)[C@@H](CC=C)Cc1ccc(F)cc1)Cc1ccccc1 8.13%, COc1cc(C2CC(=O)N3CN(Cc4ccccc4)CSC3=C2C#N)ccc1OCc1ccccc1 (stereo unspecified) 5.28%, CC(N=Cc1nc(-c2ccccc2)oc1O)c1ccccc1 (stereo unspecified) 2.54%, C=CCC[C@@H](Cc1ccc(F)cc1)C(=O)OC[C@H](Cc1c[nH]c2ccccc12)NC(=O)[C@@H](CC=C)CC(=O)N(CCO)Cc1ccccc1 10.1%, COc1ccc(Cl)cc1NC(=O)COC(=O)C(CC(C)C)N1C(=O)C2CC=CCC2C1=O (stereo unspecified) 2.32%, Cc1cccc(C2c3[nH]c4ccccc4c3CCN2C(=O)c2cc(-c3cccn3C)n[nH]2)n1 (stereo unspecified) 6.14%, N#Cc1nc(Cc2cccc3ccccc23)oc1NCc1ccc2c(c1)OCO2 6.72%, C#CCN(C[C@H]1[C@H](OC(=O)NC2CCCC2)[C@H](OC(=O)NC2CCCC2)C[C@H]2C(=O)N(c3ccccc3)C(=O)[C@@H]12)S(=O)(=O)c1ccc(C)cc1 2.92%, Cc1ccc(NS(=O)(=O)c2ccc(C)c(NC(=O)COc3ccc4ccccc4c3)c2)c(C)c1 9.74%, O=C(CNC(=O)c1ccc(Cl)cc1Cl)NCC(=O)Nc1ccccc1N1CCOCC1 0.46%, CCOc1ccc(Br)cc1S(=O)(=O)Nc1ccc(C(=O)OC(C)C(=O)N(C)c2ccccc2)cc1 (stereo unspecified) 9.44%, CCC(C(=O)OCC(=O)Nc1ccccc1-c1ccccc1)c1ccccc1 (stereo unspecified) 2.14%, Cc1csc(NC(=S)Nc2cccc(Cl)c2)n1 7.9%, CC(C)Oc1cc(F)ccc1-c1cc(C(=O)Nc2cccc(Cl)c2)[nH]n1 9.22%, c1ccc2c(CCN3CCNC[C@H]3Cc3cccc4ccccc34)cccc2c1 5.45%, COc1cc(/C=N/O)cc(Br)c1OS(=O)(=O)c1ccc(C)cc1 2.32%, O=C1[C@H]2[C@@H](c3ccc(C(F)(F)F)cc3)N[C@]3(CCCN(Cc4ccc(Br)cc4)C3=O)[C@H]2C(=O)N1Cc1ccccc1 6.04%, CC(C)(C)c1ccc(C(=O)Nc2cc(Cl)c(Br)cc2C(=O)O)cc1 3.89%, CC(C)C(=O)Nc1cccc(NC(=S)NC(=O)C(c2ccccc2)c2ccccc2)c1 7.37%

Reference: PubChem BioAssay AID743208 (The Scripps Research Institute Molecular Screening Center, 2013)
